{"source": "ChEMBL document CHEMBL1121618", "about": "“Thymidine phosphorylase. Substrate specificity for 5-substituted 2'-deoxyuridines” (J Med Chem, 1980)", "data": [{"test": "Ratio of Vmax to that of dThd (Vmax = 0.14)", "summary_of_the_method": "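Continuous UV assay of phosphorolysis by a dThd phosphorylase preparation. Initial rates were followed at each nucleoside's Δλmax, the wavelength of maximal nucleoside/base absorbance difference determined per substrate, and converted using Δεmax. Nucleoside was varied from 60–320 μM in 0.1 M potassium phosphate (pH 6.0) with limiting enzyme at 25.0 °C. Vmax was expressed relative to dThd in the same assay.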", "values": [{"compound": "C=CCc1cn([C@H]2C[C@H](O)[C@@H](CO)O2)c(=O)[nH]c1=O", "Vmax": 0.76}, {"compound": "O=c1[nH]c(=O)n([C@H]2C[C@H](O)[C@@H](CO)O2)cc1I", "Vmax": 3.85}, {"compound": "CCc1cn([C@H]2C[C@H](O)[C@@H](CO)O2)c(=O)[nH]c1=O", "Vmax": 0.79}, {"compound": "O=Cc1cn([C@H]2C[C@H](O)[C@@H](CO)O2)c(=O)[nH]c1=O", "Vmax": 1.46}, {"compound": "N#Cc1cn([C@H]2C[C@H](O)[C@@H](CO)O2)c(=O)[nH]c1=O", "Vmax": 0.74}, {"compound": "O=c1[nH]c(=O)n([C@H]2C[C@H](O)[C@@H](CO)O2)cc1Br", "Vmax": 3.51}, {"compound": "O=c1ccn([C@H]2C[C@H](O)[C@@H](CO)O2)c(=O)[nH]1", "Vmax": 0.88}, {"compound": "Cc1cn([C@H]2C[C@H](O)[C@@H](CO)O2)c(=O)[nH]c1=O", "Vmax": 1}, {"compound": "C/C=C/c1cn([C@H]2C[C@H](O)[C@@H](CO)O2)c(=O)[nH]c1=O", "Vmax": 0.57}, {"compound": "O=c1[nH]c(=O)n([C@H]2C[C@H](O)[C@@H](CO)O2)cc1CO", "Vmax": 0.6}, {"compound": "O=c1[nH]c(=O)n([C@H]2C[C@H](O)[C@@H](CO)O2)cc1C(F)(F)F", "Vmax": 8.53}, {"compound": "O=c1[nH]c(=O)n([C@H]2C[C@H](O)[C@@H](CO)O2)cc1Cl", "Vmax": 4.2}, {"compound": "O=c1[nH]c(=O)n([C@H]2C[C@H](O)[C@@H](CO)O2)cc1F", "Vmax": 3.42}]}]}
